Assay outcomes (PubChem)
Furin inh: blocks human furin protease activity; P09958; purified furin, fluorogenic substrate cleavage; 0.061% of 220,000 active; inhibition, % at 20 µM or 30 µM; AID 463115; in the data active = inhibition above about 25%
Target sequence (P09958 108-714 limits assumed): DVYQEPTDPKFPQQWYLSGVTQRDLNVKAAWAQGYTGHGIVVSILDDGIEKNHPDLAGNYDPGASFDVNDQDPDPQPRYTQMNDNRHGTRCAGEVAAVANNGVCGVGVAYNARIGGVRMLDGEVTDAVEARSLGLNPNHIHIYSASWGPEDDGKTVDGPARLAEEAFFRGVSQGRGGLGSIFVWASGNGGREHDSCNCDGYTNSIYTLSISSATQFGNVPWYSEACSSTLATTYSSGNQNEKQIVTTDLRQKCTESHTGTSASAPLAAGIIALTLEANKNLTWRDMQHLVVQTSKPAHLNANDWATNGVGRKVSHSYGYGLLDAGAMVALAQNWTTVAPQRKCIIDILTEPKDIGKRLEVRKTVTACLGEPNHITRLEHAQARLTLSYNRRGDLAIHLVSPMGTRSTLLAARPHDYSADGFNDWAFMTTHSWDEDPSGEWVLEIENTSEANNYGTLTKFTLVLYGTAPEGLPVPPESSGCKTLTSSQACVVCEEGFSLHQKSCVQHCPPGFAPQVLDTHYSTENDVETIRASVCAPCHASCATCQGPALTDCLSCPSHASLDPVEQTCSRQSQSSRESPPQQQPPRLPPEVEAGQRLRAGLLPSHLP
Cl transport mod: modulators of human KCC2 chloride dependent transport | B-score of Tl+ flux slope (higher = more flux/activation; lower = inhibition) at 10 µM | KCC2 cells, thallium flux FluoZin-2 fluorescence | 2.2% of 190,000 active | Q9H2X9;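 active = thallium flux slope and its plate-corrected score both differing from the plate sample mean at a set confidence after two filtering rounds, in either direction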;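 note: slope of fluorescence scaled to starting intensity during 10 to 20 s after thallium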
NPY Y2 blocker: antagonists of human neuropeptide Y receptor Y2 | P49146 | NPY-Y2 expressing cells, antagonist mode | inhibition, % at 2.7 µM | 0.99% of 140,000 active; in the data active = inhibition above about 17%;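 note: 0% = vehicle with agonist challenge and 100% = reference antagonist with challenge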
NPY2 pot ag: potentiators or agonists of human neuropeptide Y receptor Y2 | 0.45% of 220,000 active | cells expressing NPY-Y2, potentiator/agonist read-out | activation, % at 3.6 µM; in the data active = activation above about 27%;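 note: cells stimulated with NPY near EC25 plus isoproterenol at EC100; 0% = vehicle plus submaximal agonist and 100% = vehicle plus saturating agonist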
NPY Y1 blocker: blocks the human neuropeptide Y Y1 receptor; P25929; HEK293-CNG Y1 cells, membrane potential fluorescence; NPY at EC95, then isoproterenol; inhibition, % at 3.6 µM; 1% of 200,000 active;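 active = inhibition above the campaign mean inhibition of all tested compounds plus 3 SD, cut at about 20% in these data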;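 note: 0% = DMSO wells given NPY plus isoproterenol and 100% = isoproterenol alone without NPY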
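Assay system: HEK293 cells with Y1 receptor plus CNG channel | Probe or stimulus: NPY (25 nM), isoproterenol (1 µM), Ro 20-1724 (25 µM) | Timing: Compound incubation 1 h at room temperature, readout 45 min post-stimulation | Measured by: Membrane-potential fluorescent dye readout | Benchmarks: High control isoproterenol alone, low control NPY with isoproterenol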
NPY1 pot ag: human NPY-Y1 potentiation or agonism, primary screen; P25929; NPY-Y1 expressing cells, potentiator/agonist activation; activation, % at 3.6 µM; 0.37% of 220,000 active; AID 1304; in the data active = activation above about 33%, passing the limit was not always enough;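 note: cells stimulated with NPY at EC10 then isoproterenol at EC100; 0% = low agonist plus stimulus and 100% = saturating agonist plus stimulus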
Numbers without * were called inactive; / = no result given; ! = a repeat was not active. Most compounds without a hit are left out; they make up all but 3.7% or so of the library.

SMILES | Furin inh | Cl transport mod | NPY Y2 blocker | NPY2 pot ag | NPY Y1 blocker | NPY1 pot ag
C=CCc1ccccc1OCC(O)CNC(C)C (configuration not stated) | -9 | 1.6 | 4 | 103* | -13 | 116*
O=C1C(Cl)=C(Nc2cccc(O)c2)C(=O)N1Cc1ccccc1 | -7 | -1.9 | / | 8 | -2 | 12
CC1(C)CCCN(C(=O)c2ccc3c(c2NCCO)C(=O)c2ccccc2C3=O)C1 | -21 | -1.4 | -9 | 54* | -22 | 51*
Cc1ccc(C(=O)Nc2cc(Cl)ccc2N2CCCCC2)s1 | -6 | 0.4 | 13 | -23 | 10 | -54
COc1ccccc1OCCSc1nc2ccc([N+](=O)[O-])cc2s1 | -11 | -0.45 | 8 | -1 | 1 | 3
O=C(NCc1ccccc1)C(c1ccccc1)N(Cc1ccc2c(c1)OCO2)C(=O)Cc1cccs1 (configuration not stated) | -13 | -2 | 6 | 3 | 6 | 6
COc1cccc(-c2nnc(Nc3nc4c(F)cccc4s3)o2)c1 | -16 | 39* | 7 | -12 | 0 | -17
CCn1nc(C(=O)OCC(=O)N2CCc3ccccc32)c2ccccc2c1=O | -20 | -3.4* | 3 | 3 | 3 | -15
c1ccc(CN2CCN(c3ncnc4c3[nH]c3ccccc34)CC2)cc1 | -32 | -5.7* | 1 | -22 | 4 | -36
O=C(CSc1ccc(Cl)cc1Cl)N1CCC(c2nc3ccccc3s2)CC1 | -8 | -0.0029 | 11 | -15 | 0 | -25
COc1ccc(NC(=O)CN2CCN(S(=O)(=O)c3ccc(Cl)cc3)CC2)cc1Cl | -29 | -0.17 | -1 | 17 | 6 | 8
Cc1ccc(S(=O)(=O)N2CCN(CCO)CC2)cc1-c1nnc2c3ccccc3c(C)nn12 | -33 | -0.017 | 57* | -28 | 11 | -40
COC(=O)c1ccc(C(=O)N2CCCC(CNC(=O)c3ccccc3Cl)C2)cc1 (configuration not stated) | -17 | 0 | / | -11 | 2 | 0
Fc1ccc(NC(=S)NN=C2CCCCCC2)cc1 | -19 | 22* | 4 | 11 | 2 | 3
c1ccc(OCCSc2nnnn2-c2ccccc2)cc1 | -21 | -3.8* | 4 | -7 | 5 | -6
O=C(Cc1cccs1)N(Cc1ccco1)C1(C(=O)NC2CCCC2)CCCCC1 | -17 | -1 | 26* | -5 | 61* | -3
COc1cc(-c2nnc(SCC(=O)NC3CCS(=O)(=O)C3)o2)cc(OC)c1OC (configuration not stated) | -22 | 0.028 | / | -7 | 3 | 12
Cc1cc(C)nc(Sc2ncnc3sc4c(c23)CCC4)n1 | -7 | 7.6* | 5 | -1 | -4 | -11
COc1cccc2sc(Nc3nc(-c4ccncc4)cs3)nc12 | -16 | 0.69 | / | 35* | -14 | 40*
Cc1nnc(SCC(=O)c2ccc(C(C)C)cc2)s1 | -16 | -0.66 | / | 6 | 5 | -9
O=C(COc1ccccc1)NC(=S)Nc1cccc([N+](=O)[O-])c1 | -5 | 43* | 6 | 2 | 5 | 0
CCCNC(=O)c1sc2c(c1C(=O)Nc1ccccn1)CCCC2 | -12 | -1.6 | / | -12 | 21* | -20
COc1ccc(C(=O)NNC(=S)NC(=O)/C=C/c2cccs2)cc1 | -33 | 13* | / | -6 | 1 | -3
Cc1onc(-c2ccccc2)c1C(=O)NNC(=S)NC(=O)c1ccc(Br)cc1 | -15 | 20* | 6 | -1 | 2 | -28
CN(C)CCOC(=O)NCC12CC3CC(CC(C3)C1)C2 | -14 | 0.48 | / | 9 | / | 1
SMILES | Furin inh | Cl transport mod | NPY Y2 blocker | NPY2 pot ag | NPY Y1 blocker | NPY1 pot ag
C1CCC(Nc2nnnn2C2CCCCC2)CC1 | -29 | 0.68 | -2 | 14 | 8 | 14
COc1ccc(CCNC(=O)CSc2nn(-c3ccccc3)c(=S)s2)cc1 | -24 | 1.5 | / | -27 | / | -26
Cn1nc(C(F)(F)F)c(-c2ccc(Br)cc2)c1NC(=O)Nc1ccc(F)cc1F | -26 | 0.99 | / | 99* | / | 108*
O=C(Nc1ccccc1)c1cc([N+](=O)[O-])ccc1NCc1cccnc1 | -10 | -2.7 | 2 | 0 | -2 | -9
COC(=O)Cc1c[nH]c2cccc(OCC(O)CN(Cc3ccc([N+](=O)[O-])cc3)C(C)(C)C)c12 (configuration not stated) | -15 | -0.97 | 4 | 103* | -15 | 107*
Cc1ccc2[nH]c(O)c(N=Nc3nc4ccccc4s3)c2c1 | -24 | 40* | / | 8 | / | 34
S=c1[nH]nc(COc2ccc3ccccc3c2)o1 | -21 | -5.7* | 5 | -8 | 5 | -49
CCn1c2ccccc2c2cc(NC(=O)CSc3nnc(-c4ccc(OC)c(OC)c4)n3N)ccc21 | -6 | 0.056 | -7 | 12 | -5 | 14
CCN(CC)CCN1C(=O)c2oc3ccccc3c(=O)c2C1c1cccc(Br)c1 (configuration not stated) | -22 | 24* | 0 | -18 | -2 | 4
CC1(C)CC(=NOC(=O)c2ccccc2)CC(C)(C)N1O | -4 | -0.0031 | 1 | -2 | 2 | 5
O=C(NC1CCCC1)C(c1ccsc1)N(Cc1ccco1)C(=O)Cc1cccs1 (configuration not stated) | 0 | -0.063 | 38* | -32 | 62* | -35
O=C(NCC1c2ccccc2CCN1C(=O)CN1C(=O)c2ccccc2C1=O)C1CCCCC1 (configuration not stated) | -16 | -0.7 | -1 | 17 | 2 | -10
CCOc1ccccc1NC(=O)NC(C)c1ccncc1 (configuration not stated) | -29 | 0.061 | / | 10 | 6 | -5
Cc1cc2nc(CCN(C(=S)NCC(C)C)C3CCCC3)[nH]c2cc1C | -18 | -5.6* | 2 | -22 | 1 | 2
O=C1NC(c2ccccc2OC(F)F)Oc2ccccc21 (configuration not stated) | -27 | -0.24 | / | 56* | -6 | 46*
O=C(NCCCCc1ccccc1)C1CC(c2ccc(C(F)(F)F)cc2)=NO1 (configuration not stated) | -27 | -0.36 | / | / | / | /
Cc1cccc(OCCn2c(-c3ccco3)nc3ccccc32)c1 | -18 | -0.6 | 20* | -11 | 26* | -50
N#CC1(NC(=O)CN2CCN(S(=O)(=O)c3ccccc3F)CC2)CCCC1 | -19 | 1.5 | / | -10 | / | 7
CC(C)OC(=O)c1c(N)n(CCCN2CCOCC2)c2nc3ccccc3nc12 | -34 | -0.63 | 1 | -4 | 3 | -2
Cc1ccc(OCCn2c(NC(=O)c3ccco3)nc3ccccc32)cc1 | -14 | 2.1 | 20* | 6 | 9 | -3
N=c1n(Cc2ccccc2)c2ccccc2n1CC(O)COc1ccc(Cl)cc1Cl (configuration not stated) | -7 | 1.1 | / | -16 | 8 | -23
CC(Cc1ccccc1)NC(=O)c1cc([N+](=O)[O-])ccc1Cl (configuration not stated) | 4 | -2 | / | 0 | / | 7
